Active and inactive are the calls of the source. The calls are words filed in the database; no cut-off is given here.

For one data set, the target named is T1, Aldehyde dehydrogenase 1A1 (Homo sapiens, UniProt P00352).
T1 sequence (P00352 whole entry): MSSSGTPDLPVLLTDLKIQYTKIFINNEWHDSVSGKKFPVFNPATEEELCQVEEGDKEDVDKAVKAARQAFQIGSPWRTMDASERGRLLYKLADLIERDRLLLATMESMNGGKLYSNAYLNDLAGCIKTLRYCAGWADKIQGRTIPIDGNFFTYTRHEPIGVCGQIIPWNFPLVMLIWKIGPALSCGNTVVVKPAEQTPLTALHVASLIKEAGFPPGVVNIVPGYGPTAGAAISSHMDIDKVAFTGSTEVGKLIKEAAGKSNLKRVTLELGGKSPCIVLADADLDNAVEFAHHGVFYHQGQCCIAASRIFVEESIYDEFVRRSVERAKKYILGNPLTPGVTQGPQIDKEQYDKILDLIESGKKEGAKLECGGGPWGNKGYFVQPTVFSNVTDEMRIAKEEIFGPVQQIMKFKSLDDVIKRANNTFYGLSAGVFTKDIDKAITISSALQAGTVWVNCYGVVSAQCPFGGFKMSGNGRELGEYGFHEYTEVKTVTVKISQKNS
Put plainly: Inhibition of ALDH1A1 (unknown origin) assessed as NADH formation using propionaldehyde as substrate.
Conditions: not given
Take `Br.N=C(N)SCc1ccc(CN2C(=O)C(=O)c3cc(C(F)(F)F)ccc32)cc1`: the IC50 (usually the concentration needed to halve the response being measured) is 334 nM.
Still for that read-out and setting: the value for `N=C(N)SCc1ccc(CN2C(=O)C(=O)c3cccc(F)c32)cc1` was 598 nM; that for `N=C(N)SCc1ccc(CN2C(=O)C(=O)c3cccc(Cl)c32)cc1` was 177 nM.

In a further data set the target is T2, Aldehyde dehydrogenase, mitochondrial (Homo sapiens, UniProt P05091).
T2 sequence (P05091 whole entry): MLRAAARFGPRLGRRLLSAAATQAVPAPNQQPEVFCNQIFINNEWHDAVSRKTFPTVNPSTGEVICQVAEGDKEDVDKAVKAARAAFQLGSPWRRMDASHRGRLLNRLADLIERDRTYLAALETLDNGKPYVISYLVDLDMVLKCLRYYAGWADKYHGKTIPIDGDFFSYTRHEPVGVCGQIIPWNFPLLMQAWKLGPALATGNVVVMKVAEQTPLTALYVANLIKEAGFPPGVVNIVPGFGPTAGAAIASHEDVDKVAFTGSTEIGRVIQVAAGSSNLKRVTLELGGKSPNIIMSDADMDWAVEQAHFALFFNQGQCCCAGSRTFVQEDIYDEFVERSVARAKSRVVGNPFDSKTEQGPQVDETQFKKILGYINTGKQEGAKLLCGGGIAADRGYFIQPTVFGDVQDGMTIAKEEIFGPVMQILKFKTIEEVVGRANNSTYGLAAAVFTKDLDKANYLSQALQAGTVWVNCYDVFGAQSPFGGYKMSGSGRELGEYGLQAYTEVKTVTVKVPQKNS
Put plainly: Inhibition of ALDH2 (unknown origin) assessed as NADH formation using acetaldehyde as substrate.
Conditions: not given
In a few lines:
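Enzyme at 0.5 µg/mL preincubated 15 min with varied inhibitor concentrations. Reaction started with 2 mM acetaldehyde plus NAD+ in buffer, as for the ALDH1A1 assay.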
Consider `Br.N=C(N)SCc1ccc(CN2C(=O)C(=O)c3cc(C(F)(F)F)ccc32)cc1`, for which the half-maximal inhibitory concentration (IC50) worked out at 2.14 µM.
As for `N=C(N)SCc1ccc(CN2C(=O)C(=O)c3cccc(F)c32)cc1`, the IC50 is over 10 µM.
As for `N=C(N)SCc1ccc(CN2C(=O)C(=O)c3cccc(Cl)c32)cc1`, the IC50 was over 10 µM.

Another data set addresses T3, Aldehyde dehydrogenase, dimeric NADP-preferring (Homo sapiens, UniProt P30838).
T3 sequence (P30838 whole entry): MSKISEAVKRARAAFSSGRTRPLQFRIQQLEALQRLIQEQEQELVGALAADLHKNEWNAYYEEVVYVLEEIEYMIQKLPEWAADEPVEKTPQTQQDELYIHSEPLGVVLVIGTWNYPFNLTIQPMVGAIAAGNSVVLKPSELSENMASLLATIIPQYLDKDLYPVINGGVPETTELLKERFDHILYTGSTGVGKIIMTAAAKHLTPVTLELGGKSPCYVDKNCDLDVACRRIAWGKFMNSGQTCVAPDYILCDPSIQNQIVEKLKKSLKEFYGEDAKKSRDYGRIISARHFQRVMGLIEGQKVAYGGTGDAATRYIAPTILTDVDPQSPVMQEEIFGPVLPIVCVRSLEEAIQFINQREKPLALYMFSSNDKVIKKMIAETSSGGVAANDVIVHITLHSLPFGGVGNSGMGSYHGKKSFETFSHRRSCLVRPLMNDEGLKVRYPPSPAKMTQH
Kind of data set: Inhibition of ALDH3A1 (unknown origin) assessed as NADH formation using 4-nitrobenzaldehyde as substrate.
Conditions: not given
In a few lines: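 Protein at 0.2 µg/mL exposed 15 min to graded inhibitor concentrations. 1 mM 4-nitrobenzaldehyde substrate with NAD+ then added, run as for the ALDH1A1 assay.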
For `Br.N=C(N)SCc1ccc(CN2C(=O)C(=O)c3cc(C(F)(F)F)ccc32)cc1`, the IC50 is 360 nM.
In the case of `N=C(N)SCc1ccc(CN2C(=O)C(=O)c3cccc(F)c32)cc1`, the IC50 stood at 241 nM.
Same read-out and setting: the value for `N=C(N)SCc1ccc(CN2C(=O)C(=O)c3cccc(Cl)c32)cc1` was 3590 nM.

The next data set relates to UACC-903. Kind of data set: Antiproliferative activity against human UACC 903 cells measured after 72 hrs by MTS assay. Format: functional, cell-based. Particulars: UACC-903, 72 h. In a few lines:
(§1)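 Cells seeded at 5,000 per well, left overnight at 37°C in 5% CO2, then exposed to a range of compound concentrations for 72 h. IC50 was fitted from dose-response curves, 3 independent experiments, reported as mean + SD.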
On the technique in general: Formazan colour is commonly taken as a measure of viable cells.
With `Br.N=C(N)SCc1ccc(CN2C(=O)C(=O)c3cc(C(F)(F)F)ccc32)cc1`, the IC50 came out at 5.7 µM.

Tested on in another data set: not listed separately
Put plainly: Antiproliferative activity against human 1205Lu cells measured after 72 hrs by MTS assay. Format: functional, cell-based.
Conditions: not given
In a few lines:
as §1
Consider `Br.N=C(N)SCc1ccc(CN2C(=O)C(=O)c3cc(C(F)(F)F)ccc32)cc1`, for which the IC50 stood at 5.7 µM.

The next data set relates to HCT-116. Kind of data set: Antiproliferative activity against human HCT116 cells measured after 72 hrs by MTS assay. The settings on record: HCT-116, 72 h. Type of data set: functional, cell-based. In a few lines:
as §1
Take `Br.N=C(N)SCc1ccc(CN2C(=O)C(=O)c3cc(C(F)(F)F)ccc32)cc1`: the IC50 is 5.7 µM.

In the next data set the test system is HT-29. Kind of data set: Antiproliferative activity against human HT-29 cells measured after 72 hrs by MTS assay. Format: functional, cell-based. The settings on record: HT-29, 72 h. The essentials: as §1
Turning to `Br.N=C(N)SCc1ccc(CN2C(=O)C(=O)c3cc(C(F)(F)F)ccc32)cc1`, the IC50 turned out to be 4.9 µM.

A further data set deals with NCI-H929. Put plainly: Antiproliferative activity against human NCIH929 cells measured after 72 hrs by MTS assay. Type of data set: functional, cell-based. Particulars: NCI-H929, 72 h. The essentials:
as §1
`Br.N=C(N)SCc1ccc(CN2C(=O)C(=O)c3cc(C(F)(F)F)ccc32)cc1`: the IC50 came to 1500 nM.

For another data set, the system named is U-266. Put plainly: Antiproliferative activity against human U266 cells measured after 72 hrs by MTS assay. Format: functional, cell-based. The settings on record: U-266, 72 h. The essentials:
as §1
The compound `Br.N=C(N)SCc1ccc(CN2C(=O)C(=O)c3cc(C(F)(F)F)ccc32)cc1` gave an IC50 of 2600 nM.

Another data set concerns RPMI-8226. Put plainly: Antiproliferative activity against human RPMI8226 cells measured after 72 hrs by MTS assay. Particulars: RPMI-8226, 72 h. Type of data set: functional, cell-based. In a few lines:
as §1
`Br.N=C(N)SCc1ccc(CN2C(=O)C(=O)c3cc(C(F)(F)F)ccc32)cc1` showed an IC50 of 1600 nM.

Tested on in another data set: not listed separately
Kind of data set: Antiproliferative activity against human MM.1R cells measured after 72 hrs by MTS assay. Type of data set: functional, cell-based.
Conditions: not given
The essentials: as §1
In the case of `Br.N=C(N)SCc1ccc(CN2C(=O)C(=O)c3cc(C(F)(F)F)ccc32)cc1`, the concentration for half-maximal inhibition (IC50) worked out at 1700 nM.

In a further data set the test system is MM1.S. Kind of data set: Antiproliferative activity against human MM.1S cells measured after 72 hrs by MTS assay. Type of data set: functional, cell-based.
Conditions: not given
In a few lines:
as §1
The compound `Br.N=C(N)SCc1ccc(CN2C(=O)C(=O)c3cc(C(F)(F)F)ccc32)cc1` returned an IC50 of 2200 nM.

Tested on in the next data set: not listed separately
Kind of data set: Cytotoxicity against human FF2441 cells measured after 72 hrs by MTS assay. Format: cell-based. Particulars: FF2441, 72 h. The essentials:
as §1
In turn, `Br.N=C(N)SCc1ccc(CN2C(=O)C(=O)c3cc(C(F)(F)F)ccc32)cc1` yielded an IC50 of 20.7 µM.

Tested on in the next data set: not listed separately
Put plainly: Toxicity in Swiss-Webster mouse assessed as body weight loss at 5 mg/kg/day, ip for 14 days. The settings on record: in vivo, 336 h, time 14 day. Format: organism-based. In a few lines: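 Swiss-Webster mice received 5 mg/kg/day i.p. once daily for 14 days. Body weight, behaviour and physical distress were monitored, with % weight change compared against DMSO vehicle controls.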
With `Br.N=C(N)SCc1ccc(CN2C(=O)C(=O)c3cc(C(F)(F)F)ccc32)cc1`, the Activity is 2%.

The next data set deals with HCT-116. Put plainly: Induction of ROS production in human HCT-116 cells at 5 uM incubated for 24 hrs by DCFDA staining based fluorescence microscopic analysis. Format: functional, cell-based.
Conditions: not given
With `Br.N=C(N)SCc1ccc(CN2C(=O)C(=O)c3cc(C(F)(F)F)ccc32)cc1`, the outcome was Active.

A further data set deals with HCT-116. Put plainly: Induction of ROS production in human HCT-116 cells at 5 uM incubated for 24 hrs in presence of NAC by DCFDA staining based fluorescence microscopic analysis. Format: functional, cell-based.
Conditions: not given
With `Br.N=C(N)SCc1ccc(CN2C(=O)C(=O)c3cc(C(F)(F)F)ccc32)cc1`, the outcome was inactive.

For another data set, the system named is HCT-116. Kind of data set: Induction of lipid peroxidation in human HCT-116 cells at 5 uM incubated for 24 hrs by TBARS assay. Format: functional, cell-based.
Conditions: not given
In a few lines: (§2)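 HCT116 cells treated 24 h with 5 µM compound, with or without 10 mM NAC. Pellets were sonicated on ice in PBS and lipids hydrolysed with acetic acid/NaOH. Free MDA was reacted with TBA and read at 530 nm, compared with DMSO control.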
For the compound `Br.N=C(N)SCc1ccc(CN2C(=O)C(=O)c3cc(C(F)(F)F)ccc32)cc1`, the outcome was Active.

The test system of another data set is HCT-116. Put plainly: Induction of lipid peroxidation in human HCT-116 cells at 5 uM incubated for 24 hrs in presence of NAC by TBARS assay.
Conditions: not given
Type of data set: functional, cell-based. In a few lines:
as §2
For `Br.N=C(N)SCc1ccc(CN2C(=O)C(=O)c3cc(C(F)(F)F)ccc32)cc1`, the result was inactive.

The next data set deals with HCT-116. Put plainly: Induction of apoptosis in human HCT-116 cells at 5 uM incubated for 24 hrs by annexinV- and […] staining based flow cytometry. Format: functional, cell-based.
Conditions: not given
The essentials:
(§3)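 HCT116 cells treated 24 h with 5 µM compound, with or without 10 mM NAC. Cells were detached, PBS-washed, stained with Annexin-V-PE and 7-AAD, and analysed by flow cytometry. Annexin-V/7-AAD double-positive cells were scored as late apoptotic, relative to DMSO control.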
For orientation: Flow cytometry measures light scatter and fluorescence of single cells or particles in a stream.
On to `Br.N=C(N)SCc1ccc(CN2C(=O)C(=O)c3cc(C(F)(F)F)ccc32)cc1`, for which the outcome was Active.

Another data set relates to HCT-116. Put plainly: Induction of apoptosis in human HCT-116 cells at 5 uM incubated for 24 hrs in presence of NAC by annexinV- and […] staining based flow cytometry. Format: functional, cell-based.
Conditions: not given
In a few lines: as §3
On to `Br.N=C(N)SCc1ccc(CN2C(=O)C(=O)c3cc(C(F)(F)F)ccc32)cc1`, for which the outcome was inactive.

Another data set relates to HCT-116. Put plainly: Induction of cell cycle arrest in human HCT-116 cells assessed as accumulation of cells at G2/M phase at 5 uM incubated for 24 hrs by PI staining based flow cytometry. Format: functional.
Conditions: not given
The essentials:
(§4)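 HCT116 cells given 5 µM compound for 24 h, with or without 10 mM NAC. Cells were detached, PBS-washed, fixed in 70% ethanol and stained with propidium iodide. DNA content read by flow cytometry for cell-cycle distribution.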
For the compound `Br.N=C(N)SCc1ccc(CN2C(=O)C(=O)c3cc(C(F)(F)F)ccc32)cc1`, the outcome was Active.

In a further data set the test system is HCT-116. Put plainly: Induction of cell cycle arrest in human HCT-116 cells assessed as accumulation of cells at G2/M phase at 5 uM incubated for 24 hrs in presence of NAC by PI staining based flow cytometry. Format: functional.
Conditions: not given
In a few lines: as §4
Turning to `Br.N=C(N)SCc1ccc(CN2C(=O)C(=O)c3cc(C(F)(F)F)ccc32)cc1`, the outcome was inactive.

Source of the values: ChEMBL document CHEMBL4706494, “Design, synthesis characterization and biological evaluation of novel multi-isoform ALDH inhibitors as potential anticancer agents” (Eur J Med Chem, 2020).
